Reference: the RNAGym collection of RNA variant scans (doi:10.1038/s41586-018-0170-7)

B1: tRNA (parent)
chain: GUUCCGUUGGCGUAAUGGUAACGCGUCUCCCUCCUAAGGAGAAGACUGCGGGUUCGAGUCCCGUACGGAACG

Variants of: B1
Assay: yeast fitness, log relative to wild type (ln ratio); higher = fitter; tRNA-Arg(CCU), competitive growth, 37 C, 1 M NaCl
Outline: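 In BY4742 missing the chromosomal gene, a combinatorial tRNA-Arg(CCU) variant library was maintained on a HIS3 centromeric plasmid. Selection ran ~6.5 generations (~26.5 h) in SC-HIS 1M NaCl at 37 °C, following 4 generations in SC-HIS at 30 °C, with three outputs per input and variant counts by 125 bp paired-end Illumina sequencing. Fitness is the natural log of a genotype's generations relative to the wild type's, with generations taken as inverse-variance-weighted, OD-scaled log2 output/input frequency.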

Variant | yeast fitness (ln)
G6A A43C A69G A70U C71U | -0.429
G6A C27U A43C C46U C66A A70G C71U | -0.296
G6A A43C A70G C71U | -0.283
U2G G6U C66U A70U C71U | -0.303
G6A C27U A43C C46U C66U A69G C71U | -0.307
G6A C27U C46U C66U A69G A70G C71U | -0.215
G6A C27U A43C C66U A69G A70G | -0.374
G6A C27U A43C C66U A69G A70U | -0.452
G6A C27U A43C C46U A69G A70U C71U | -0.441
G6A A43C C46U C66U C71U | -0.12
G6A C27U A43C C46U A69G C71U | -0.344
G6A C27U C46U C66U A69G A70G | -0.213
G6A C27U C46U C66U A69G A70U | -0.196
G6A A43C C46U C66A | -0.0495
G6A A43C C46U C66U | -0.00855
G6A A43C C66U A69G A70G C71U | -0.261
U2G G6U C46U C66A A70G C71U | -0.26
G6A A43C C46U A69G A70G | -0.216
G6A A43C C46U A69G A70U | -0.124
G6A A43C C66A A70G C71U | -0.275
G6A C27U A43C C46U C66U A69G A70U | -0.306

Variant | yeast fitness (ln)
G6A C27U A43C C46U C66U A69G A70G | -0.369
G6A C46U A69G C71U | -0.109
U2G G6U C27U C46U C71U | -0.199
U2G G6U C27U C66U A70U C71U | -0.343
G6A C27U A43C C46U C66A | -0.269
G6A C27U A43C C46U C66U | -0.0283
G6A C27U A43C C46U C66U A70G C71U | -0.213
G6A C27U C66U | -0.0352
G6A C27U C66A | -0.192
G6A C27U C66U A70G | -0.0946
G6A C27U C66U A70U | -0.188
G6A C27U A43C C46U C71U | -0.176
G6A C27U C66A C71U | -0.168
G6A C27U A43C C66U A69G A70U C71U | -0.529
G6A A70G C71U | -0.175
G6A C46U C66A A70G | -0.117
G6A C27U A43C C46U C66A A69G A70G | -0.229
G6A C27U A43C C46U C66A A69G A70U | -0.28
G6A C27U C46U A70G C71U | -0.206
U2G G6U C46U C66U A70U C71U | -0.643
U2G G6U C27U A69G A70U C71U | -0.515

Variant | yeast fitness (ln)
U2G G6U C27U C46U A70U | -0.176
U2G G6U C27U C46U A70G | -0.156
G6A C27U A69G A70U | -0.243
G6A C27U A69G A70G | -0.12
G6A A43C C46U C66A C71U | -0.229
U2G G6U C46U C66U | -0.131
U2G G6U C46U C66A | -0.0648
U2G G6U C27U C46U C66U | -0.147
U2G G6U C27U C46U C66A | -0.144
U2G G6U C46U C66U A69G A70G C71U | -0.231
G6A C27U C46U C66U A70G C71U | -0.387
U2G G6U C46U C66U A69G A70U C71U | -0.39
G6A A43C A70U C71U | -0.266
U2G G6U C66A A69G A70U C71U | -0.726
G6A C27U C46U C66U A70U | -0.0845
G6A C27U C46U C66U A70G | -0.0516
G6A A43C C66U A69G C71U | -0.51
G6A C27U A43C C46U A69G | -0.166
G6A C27U A43C C66A A69G A70G C71U | -0.262
U2G G6U C27U C66A A69G A70G C71U | -0.25
U2G G6U C27U C46U C66A A69G A70G C71U | -0.25

Variant | yeast fitness (ln)
G6A A43C C66U A69G A70U C71U | -0.295
G6A A69G A70U C71U | -0.315
G6A C27U C66A A70G C71U | -0.364
G6A A43C C46U C66A A70G C71U | -0.286
U2G G6U C46U C66A C71U | -0.0521
U2G G6U C46U C66U A69G A70G | -0.162
U2G G6U C46U C66U A69G A70U | -0.264
G6A C27U A43C C46U C66A A70G | -0.191
G6A C27U A43C C46U C66A A70U | -0.193
U2G G6U C46U C71U | -0.134
U2G G6U C27U C66A A70G | -0.243
U2G G6U C27U C66A A70U | -0.0251
U2G G6U C46U A70U | -0.0198
U2G G6U C46U A70G | -0.104
U2G G6U C46U C66A A69G C71U | -0.185
U2G G6U C27U C46U C66U C71U | -0.246
U2G G6U C66A | -0.0885
U2G G6U C66U | -0.0894
U2G G6U C66A A69G C71U | -0.101
G6A A43C C66U A70U | -0.204
